Molecules are shown by their SMILES. Some results are limits rather than exact numbers.

In series [1] the target is T1, Amine oxidase [flavin-containing] A (Homo sapiens, UniProt P21397).
T1 sequence (P21397 whole entry): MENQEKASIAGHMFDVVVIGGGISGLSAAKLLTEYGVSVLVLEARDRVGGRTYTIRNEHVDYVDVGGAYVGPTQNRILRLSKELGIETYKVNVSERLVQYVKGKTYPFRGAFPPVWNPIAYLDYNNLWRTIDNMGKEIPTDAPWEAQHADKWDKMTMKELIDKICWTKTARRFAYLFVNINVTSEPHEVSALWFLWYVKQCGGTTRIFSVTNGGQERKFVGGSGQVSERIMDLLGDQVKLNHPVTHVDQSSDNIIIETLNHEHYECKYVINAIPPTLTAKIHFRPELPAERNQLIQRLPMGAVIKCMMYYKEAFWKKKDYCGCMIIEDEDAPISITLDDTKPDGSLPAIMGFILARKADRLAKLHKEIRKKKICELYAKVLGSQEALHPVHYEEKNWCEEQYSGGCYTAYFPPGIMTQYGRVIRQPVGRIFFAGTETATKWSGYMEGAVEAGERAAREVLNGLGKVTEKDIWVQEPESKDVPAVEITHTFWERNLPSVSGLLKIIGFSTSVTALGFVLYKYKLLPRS
Kind of series: Inhibition of human recombinant MAO-A assessed as hydrogen peroxide production at 20 uM. The gist of the method: (§1)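 Recombinant hMAO-A or hMAO-B microsomes came from baculovirus-infected BTI-TN-5B1-4 insect cells. Enzyme was set to 165 pmol p-tyramine/min (A 1.1 µg, B 7.5 µg protein). It was preincubated with compound in 0.05 M sodium phosphate, pH 7.4, for 15 min at 37 °C. Final 200 µM Amplex Red, 1 U/mL HRP and 1 mM p-tyramine started the reaction. H2O2 was read as resorufin fluorescence (ex 545/em 590 nm) over 15 min at 37 °C against vehicle controls.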

Series [2] addresses T2, Amine oxidase [flavin-containing] B (Homo sapiens, UniProt P27338).
T2 sequence (P27338 whole entry): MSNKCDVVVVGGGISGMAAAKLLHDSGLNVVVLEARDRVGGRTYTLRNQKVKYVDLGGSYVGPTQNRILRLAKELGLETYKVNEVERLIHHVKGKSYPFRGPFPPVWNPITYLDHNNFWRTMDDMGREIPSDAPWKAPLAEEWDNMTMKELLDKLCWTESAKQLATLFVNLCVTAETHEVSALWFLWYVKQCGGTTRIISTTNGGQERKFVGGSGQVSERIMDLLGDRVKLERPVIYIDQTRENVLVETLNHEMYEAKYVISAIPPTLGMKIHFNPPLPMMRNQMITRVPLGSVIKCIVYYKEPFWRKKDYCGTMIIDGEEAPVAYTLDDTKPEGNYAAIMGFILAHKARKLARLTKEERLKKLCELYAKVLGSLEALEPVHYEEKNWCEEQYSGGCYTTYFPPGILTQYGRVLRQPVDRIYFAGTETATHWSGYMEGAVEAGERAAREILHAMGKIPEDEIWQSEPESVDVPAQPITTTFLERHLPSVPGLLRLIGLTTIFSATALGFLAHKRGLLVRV

The species named for another series is Homo sapiens. Nature of the series: Selectivity index, ratio of inhibition of human recombinant MAO-A at 20 uM or 50 uM to IC50 for human recombinant MAO-B.
Series [3] deals with T1, Amine oxidase [flavin-containing] A. Kind of series: Inhibition of human recombinant MAO-A assessed as hydrogen peroxide production at 50 uM. The method in brief:
as §1

Series [4] deals with T2, Amine oxidase [flavin-containing] B. Nature of the series: Inhibition of human recombinant MAO-B assessed as hydrogen peroxide production at 1 mM. The method in brief:
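Microsomal recombinant hMAO-B (baculovirus-infected BTI-TN-5B1-4 insect cells; 7.5 µg protein) preincubated with drug in 0.05 M sodium phosphate, pH 7.4, 15 min, 37 °C. Started with (final) 200 µM Amplex Red, 1 U/mL horseradish peroxidase, 1 mM p-tyramine. H2O2 read as resorufin fluorescence (ex 545/em 590 nm) over 15 min at 37 °C. Vehicle controls; five experiments.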

For series [5], the target named is T1, Amine oxidase [flavin-containing] A. Kind of series: Inhibition of human recombinant MAO-A assessed as hydrogen peroxide production.
Series [6] shares this target. Kind of series: Inhibition of human recombinant MAO-A assessed as hydrogen peroxide production at 1 mM.
Series [7] has as its target T2, Amine oxidase [flavin-containing] B. Kind of series: Inhibition of human MAO-B at 5 uM before washing.
Series [8] shares this target. Kind of series: Inhibition of human MAO-B at 5 uM after repeated washing.
The target is the same in series [9]. Nature of the series: Inhibition of human recombinant MAO-B assessed as hydrogen peroxide production at 20 uM.
Series [10] shares this target. Kind of series: Inhibition of human MAO-B at 20 uM before washing.
For series [11] the target is unchanged. Nature of the series: Inhibition of human MAO-B at 20 uM after repeated washing.

For `CC(C)=CCOc1ccc(C(=O)/C=C/c2ccc(Cl)cc2)c(O)c1`, the IC50 entry is “Not Active” in [1] and 1250 nM in [2]. In addition, the Ratio IC50 in the series filed under Homo sapiens is above 16.
With `O=C(/C=C/c1ccc(Cl)cc1)c1ccc(O)cc1`, the IC50 entry in series [3] was “Not Active”; in series [2], 31 nM. Also, the Ratio IC50 in the series listed under Homo sapiens is above 1610.
For `O=C(/C=C/c1ccc(Cl)cc1)c1ccccc1O` the same measures were “Not Active”, 160 nM and above 312.
For the compound `O=C(NCCN1CCOCC1)c1ccc(Cl)cc1` [MOCLOBEMIDE], in series [4], the IC50 result was “Not Active”.
For `O=C(/C=C/c1ccc(Cl)cc1)c1ccc(O)cc1O`, the IC50 in series [5] was 4950 nM; in series [2], 5.1 nM; in series [6], “Not Active”. The Ratio IC50 in the series filed under Homo sapiens was 971. Also, the “inhibition (INH)” value is recorded as 55.12% in [7] and 61.38% in series [8].
Take `CC(C)=CCOc1ccc(C(=O)/C=C/c2ccc(C)cc2)c(O)c1`: the IC50 entry in series [1] was “Not Active”; in series [2] it was 1030 nM. Also, in the series listed under Homo sapiens, the Ratio IC50 is above 19.
Take `O=C(/C=C/c1ccc(OCc2ccccc2)cc1)c1ccc(F)cc1`: the IC50 result was “Not Active” in [1] and 500 nM in [2]. For the same compound, in the series filed under Homo sapiens, the Ratio IC50 was above 40.
For `CC(C)=CCOc1ccc(C(=O)/C=C/c2ccc(OCc3ccccc3)cc2)c(O)c1`, the IC50 entry in series [1] and in [9] was “Not Active” each time.
Turning to `O=C(/C=C/c1ccc(Cl)cc1)c1ccc(F)cc1O`, in series [2], the IC50 was found to be 71 nM. Besides, the Ratio IC50 in the series listed under Homo sapiens was above 704.
For the compound `C#CCN(C)[C@H](C)Cc1ccccc1` [SELEGILINE], the IC50 result in [6] is reported as “Not Active”.
`CC(C)=CCOc1ccc(C(=O)/C=C/c2ccccc2)c(O)c1` [CORDOIN]: the IC50 result in series [1] is “Not Active”; in series [2], 18800 nM. In the series listed under Homo sapiens, the Ratio IC50 is above 1.1. The “inhibition (INH)” value in series [10] turned out to be 54.32%; in series [11], 58.51%.
Consider `C#CCN(C)CCCOc1ccc(Cl)cc1Cl` [CLORGILINE], for which, in series [6], the IC50 entry was “Not Active”.
For the compound `COc1ccc(C(=O)/C=C/c2ccc(OCc3ccccc3)cc2)cc1`, the figures for the IC50 result in [1] and in series [2] were “Not Active” and 450 nM, respectively. The Ratio IC50 in the series filed under Homo sapiens is above 44.
Turning to `COc1ccc(C(=O)/C=C/c2ccc(Cl)cc2)cc1`, the IC50 entry in [1] was “Not Active”; in series [2] it was 54 nM. Also, the Ratio IC50 in the series filed under Homo sapiens was above 370.
For the compound `COc1ccc(/C=C/C(=O)c2ccc(OCC=C(C)C)cc2O)cc1`, the IC50 result in series [1] and in series [9] was “Not Active” in each case.
`COc1ccc(C(=O)/C=C/c2ccc(Cl)cc2)c(O)c1`: the “inhibition (INH)” value is listed as 59.13% in series [7] and 60.26% in series [8].
With `O=C(/C=C/c1ccccc1)c1ccccc1` [CHALCONE], the IC50 result in [1] is “Not Active”; in [2], 1410 nM. Also, the Ratio IC50 in the series listed under Homo sapiens is above 14.
Regarding `O=C(/C=C/c1ccc(Cl)cc1)c1ccc(OCc2ccccc2)cc1`, in [1], the IC50 entry was “Not Active”.
Regarding `CS(=O)(=O)c1ccc(C(=O)/C=C/c2ccc(Cl)cc2)cc1`, the IC50 entry is “Not Active” in [1] and 470 nM in series [2]. Moreover, in the series filed under Homo sapiens, the Ratio IC50 is above 43.

Source of the values: ChEMBL document CHEMBL1138489, “Chalcones: a valid scaffold for monoamine oxidases inhibitors” (J Med Chem, 2009).
